# Experimental data reported in ChEMBL document CHEMBL3822425, “Isatin Derived Spirocyclic Analogues with α-Methylene-γ-butyrolactone as Anticancer Agents: A Structure-Activity Relationship Study” (J Med Chem, 2016).
# Activity calls are given as the source filed them. The rule behind the calls is not given here.
# Columns and labels:
# A2780 [1] = assay: Cytotoxicity against human A2780 cells assessed as cell growth inhibition after 3 days by presto blue dye based plate reader method; format: functional; conditions: A2780, 72 h
# In short: (§1)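 Cells in DMEM high glucose/10% FBS (A2780 in RPMI/10% FBS), 4,000 per well, overnight, then 40 to 0.039 µM or vehicle, 24, 48, 72 h at 37°C, 5% CO2; PrestoBlue 15 min, fluorescence 560ex/590em; growth as 100×[(T−Tz)/(C−Tz)] per NCI algorithm.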
# SW480 [2] = assay: Cytotoxicity against human SW480 cells assessed as cell growth inhibition after 3 days by presto blue dye based plate reader method; format: functional; conditions: SW480, 72 h
# HeLa [3] = assay: Cytotoxicity against human HeLa cells expressing GFP assessed as cell growth inhibition after 3 days by presto blue dye based plate reader method; format: functional; conditions: 72 h; in short: as §1
# SW480 [4] = assay: Potency index, ratio of parthenolide IC50 to compound IC50 for cell growth inhibition of human SW480 cells; format: functional
# A2780 [5] = assay: Potency index, ratio of ibrutinib EC50 to compound EC50 for cell growth inhibition of human A2780 cells; format: functional
# HeLa [6] = assay: Potency index, ratio of parthenolide IC50 to compound IC50 for cell growth inhibition of human HeLa cells; format: functional
# HeLa [7] = assay: Potency index, ratio of ibrutinib IC50 to compound IC50 for cell growth inhibition of human HeLa cells; format: functional
# A2780 [8] = assay: Potency index, ratio of parthenolide EC50 to compound EC50 for cell growth inhibition of human A2780 cells; format: functional
# MIA PaCa-2 [9] = assay: Potency index, ratio of parthenolide IC50 to compound IC50 for cell growth inhibition of human MIAPaCa2 cells; format: functional
# SW480 [10] = assay: Potency index, ratio of ibrutinib IC50 to compound IC50 for cell growth inhibition of human SW480 cells; format: functional
# [11] = Cytotoxicity against human MIAPaCa2 cells assessed as cell growth inhibition after 3 days by presto blue dye based plate reader method; format: functional; conditions: MIA PaCa-2, 72 h; in short: as §1
# MIA PaCa-2 [12] = assay: Potency index, ratio of ibrutinib IC50 to compound IC50 for cell growth inhibition of human MIAPaCa2 cells; format: functional
# [13] = biological target: T1, Inhibitor of nuclear factor kappa-B kinase subunit beta (Homo sapiens) (UniProt O14920); assay: Inhibition of IKKbeta in human MDA-MB-231 cells assessed as reduction in IkappaBalpha phosphorylation by Western blot analysis; format: cell-based
# T1 sequence (whole entry): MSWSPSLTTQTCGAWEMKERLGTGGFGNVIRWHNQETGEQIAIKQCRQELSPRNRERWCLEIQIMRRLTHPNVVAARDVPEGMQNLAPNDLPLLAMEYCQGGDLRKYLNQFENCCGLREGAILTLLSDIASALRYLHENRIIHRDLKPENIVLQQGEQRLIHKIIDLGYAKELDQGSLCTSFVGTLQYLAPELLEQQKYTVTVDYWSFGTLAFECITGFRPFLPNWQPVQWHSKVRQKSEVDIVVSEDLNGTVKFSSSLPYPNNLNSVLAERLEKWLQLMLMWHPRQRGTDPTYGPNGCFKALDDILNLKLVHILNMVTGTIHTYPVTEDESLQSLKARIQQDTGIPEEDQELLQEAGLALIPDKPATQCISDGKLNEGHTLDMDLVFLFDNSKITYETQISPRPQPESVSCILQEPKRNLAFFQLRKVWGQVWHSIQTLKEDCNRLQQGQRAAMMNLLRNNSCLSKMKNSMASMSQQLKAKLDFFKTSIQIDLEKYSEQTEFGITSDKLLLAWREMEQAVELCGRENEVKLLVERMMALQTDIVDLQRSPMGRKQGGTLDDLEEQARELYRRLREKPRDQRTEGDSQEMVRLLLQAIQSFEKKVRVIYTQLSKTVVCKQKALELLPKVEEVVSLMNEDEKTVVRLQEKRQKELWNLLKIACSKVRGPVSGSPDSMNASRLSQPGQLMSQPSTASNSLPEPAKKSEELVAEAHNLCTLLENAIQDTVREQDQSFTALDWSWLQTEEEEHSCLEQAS
# In short: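 MDA-MB-231 cytoplasmic fractions: swelling 30 min on ice in HEPES/KCl/EDTA/DTT buffer with inhibitors, 1.25% NP-40, centrifuged; lysates on 4-20% gels, PVDF, anti-phospho-IκBα and anti-IκBα, tubulin or GAPDH loading control, ECL detection.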
# Mus musculus [14] = assay: Downregulation of Mcl-1 in human A2780 cells xenografted in nude C57B6 mouse by immunohistochemistry method; format: functional, organism-based
# In short: (§2)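 A2780 tumors from the day-30 nude-mouse study: H&E staining to locate tumor areas, cores punched into a tissue microarray, sections stained with rabbit anti-p65 or anti-Mcl-1 via polymer detection, scored 0-3 by percentage of positive cells (3 = ≥67% positive).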
# MDA-MB-231 [15] = assay: Cytotoxicity against human MDA-MB-231 cells assessed as cell growth inhibition at 0.039 to 40 uM by presto blue dye based plate reader method; format: functional; conditions: TDE = time-dependent effect
# HeLa [16] = assay: Induction of apoptosis in human HeLa cells assessed as PARP cleavage after 24 to 48 hrs by Western blot analysis; format: functional, cell-based
# In short: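 Cells collected with media and trypsinized pellet combined, lysed in RIPA buffer (pH 8.0), 4-20% SDS-PAGE, Western blot with anti-PARP to detect cleavage; HeLa timepoint 48 h.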
# A2780 [17] = assay: Potentiation of cisplatin-induced growth inhibition of human A2780 cells assessed as combination index at 1 to 10 uM after 3 days; format: functional
# In short: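 Combination index values derived from median effect plots and dose-effect curves of combined treatments.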
# Mus musculus [18] = assay: Downregulation of Mcl-1 in human A2780 cells xenografted in nude C57B6 mouse in presence of cisplatin by […]; format: functional, organism-based
# Mus musculus [19] = assay: Downregulation of NF-kappaB p65 in human A2780 cells xenografted in nude C57B6 mouse by immunohistochemistry method; format: functional, organism-based; in short: as §2
# A2780 [20] = assay: Anticancer activity against human A2780 cells xenografted in nude C57B6 mouse orthotopic model of ovarian cancer assessed as tumor growth inhibition at 5 mg/kg administered ip 5 days a week for 4 weeks; format: functional; conditions: read-out: TGI
# In short: (§3)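 Nude mice injected with 2 million A2780 ovarian cancer cells; treatment began day 3 (7 groups). Arms: vehicle, 1, 2.5 or 5 mg/kg given 5 days/week to day 30; cisplatin 2 or 4 mg/kg on days 5, 9, 14, 21; or 2.5 mg/kg plus 2 mg/kg cisplatin. Day 30: mice sacrificed, tumors removed and weighed.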
# SK-OV-3 [21] = assay: Induction of apoptosis in human SKOV3 cells assessed as caspase 3/7 activation after 24 hrs in presence of cisplatin by Caspase Glo-3/7 luminescence assay; format: functional, cell-based
# In short: (§4)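 SKOV3 at 3,000 cells per well, overnight; compound 24 h; alamarBlue 3 h with fluorescence 560ex/590em as viability read; Caspase-Glo 3/7 reagent, shaken 30 s, 1 h room temperature, luminescence at 1000 ms integration.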
# A2780 [22] = assay: Anticancer activity against human A2780 cells xenografted in nude C57B6 mouse orthotopic model of ovarian cancer assessed as tumor growth inhibition administered ip 5 days a week for 4 weeks; format: functional; in short: as §3
# [23] = Inhibition of TNFalpha-induced IKKbeta-mediated NF-kappaB activity in human A549 cells after 2 hrs followed by TNFalpha addition for 3 hrs by ONE-Glo Luciferase reporter based luminescence assay; format: cell-based
# In short: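 A549 NF-κB luciferase cells (hygromycin B-maintained), 50,000 per well overnight; compound 2 h, then 20 ng/mL TNFα 3 h; alamarBlue 3 h as seeding/viability control; ONE-Glo added, 10 min room temperature, luminescence at 1000 ms.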
# Mus musculus [24] = assay: Toxicity in nude C57B6 mouse orthotopic model of ovarian cancer xenografted with human A2780 cells assessed overt toxicity at 1 to 5 mg/kg administered ip 5 days a week for 4 weeks; format: organism-based; conditions: in vivo
# serum albumin = serum albumin (Homo sapiens, UniProt P02768); assay: Binding affinity to human serum albumin assessed as half life by HPLC analysis; format: ADME
# serum albumin, sequence (P02768 whole entry): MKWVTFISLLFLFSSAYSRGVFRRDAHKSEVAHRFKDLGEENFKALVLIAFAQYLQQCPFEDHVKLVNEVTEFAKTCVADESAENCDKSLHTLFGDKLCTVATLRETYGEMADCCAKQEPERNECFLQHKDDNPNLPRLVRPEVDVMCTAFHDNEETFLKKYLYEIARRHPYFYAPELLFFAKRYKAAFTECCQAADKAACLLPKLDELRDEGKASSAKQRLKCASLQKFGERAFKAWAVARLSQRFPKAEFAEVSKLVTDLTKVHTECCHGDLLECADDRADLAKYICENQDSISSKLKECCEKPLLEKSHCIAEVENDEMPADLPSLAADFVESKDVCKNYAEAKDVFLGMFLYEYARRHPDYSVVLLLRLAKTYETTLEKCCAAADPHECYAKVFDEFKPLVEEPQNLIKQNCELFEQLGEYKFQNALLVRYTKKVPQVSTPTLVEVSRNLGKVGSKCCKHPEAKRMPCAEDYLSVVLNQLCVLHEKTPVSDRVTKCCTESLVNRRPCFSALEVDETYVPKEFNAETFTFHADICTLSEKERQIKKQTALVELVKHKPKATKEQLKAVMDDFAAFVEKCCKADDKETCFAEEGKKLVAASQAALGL
# A2780 [25] = assay: Anticancer activity against human A2780 cells xenografted in nude C57B6 mouse orthotopic model of ovarian cancer assessed as tumor growth inhibition at 2.5 mg/kg administered ip 5 days a week for 4 weeks; format: functional; conditions: read-out: TGI; in short: as §3
# A549 [26] = assay: Inhibition of TNFalpha-induced IKKbeta-mediated NF-kappaB activity in human A549 cells at 10 uM after 2 hrs followed by TNFalpha addition for 3 hrs by ONE-Glo Luciferase reporter based luminescence assay; format: cell-based
# HeLa [27] = assay: Anticlonogenic activity against human HeLa cells assessed as inhibition of colony formation after 2 to 7 days by crystal violet staining; format: functional, cell-based
# In short: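 HeLa cells seeded at 500-1000 per well, grown 24 h, drug-treated 48 h at 37°C (DMSO control), then fresh medium for 7 days; methanol fixed 15 min, 0.1% crystal violet 30 min at room temperature, colonies over 50 cells counted.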
# A549 [28] = assay: Inhibition of TNFalpha-induced IKKbeta-mediated NF-kappaB activity in human A549 cells at 10 uM after 2 hrs followed by TNFalpha addition for 7 hrs by ONE-Glo Luciferase reporter based luminescence assay; format: cell-based
# In short: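 A549 luciferase cells grown 5 passages without TNFα then 2 passages with or without 5 ng/mL TNFα; 50,000 per well overnight; 10 µM compound 2 h; then 20 ng/mL TNFα 7 h; PrestoBlue 10 min (560ex/590em) viability; ONE-Glo 10 min, luminescence 1000 ms.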
# [29] = biological target: T1, Inhibitor of nuclear factor kappa-B kinase subunit beta (Homo sapiens); assay: Inhibition of IKKbeta in human MIAPaCa2 cells assessed as reduction in IkappaBalpha phosphorylation at 10 to 20 uM by Western blot analysis; format: cell-based; conditions: MIA PaCa-2
# MDA-MB-231 [30] = assay: Cytotoxicity against human MDA-MB-231 cells assessed as cell growth inhibition after 3 days by presto blue dye based plate reader method; format: functional; in short: as §1
# SK-OV-3 [31] = assay: Induction of apoptosis in human SKOV3 cells assessed as caspase 3/7 activation after 24 hrs in absence of cisplatin by Caspase Glo-3/7 luminescence assay; format: functional, cell-based; in short: as §4
# A2780 [32] = assay: Anticancer activity against human A2780 cells xenografted in nude C57B6 mouse orthotopic model of ovarian cancer assessed as tumor growth inhibition at 2.5 mg/kg administered ip 5 days a week for 4 weeks in presence of 2 mg/kg of cisplatin; format: functional; in short: as §3
# Mus musculus [33] = assay: Downregulation of NF-kappaB p65 in human A2780 cells xenografted in nude C57B6 mouse in presence of cisplatin by […]; format: functional, organism-based
structure (smiles),measurement,setting,value
C=C1CC2(OC1=O)C(=O)Nc1c(C)ccc(C)c12 (configuration not stated),EC50,A2780 [1],1 µM
same,IC50,SW480 [2],1.2 µM
same,IC50,HeLa [3],3.2 µM
same,Ratio IC50,SW480 [4],2
same,Ratio EC50,A2780 [5],20
same,Ratio IC50,HeLa [6],2
same,Ratio IC50,HeLa [7],5
same,Ratio EC50,A2780 [8],13
same,Ratio IC50,MIA PaCa-2 [9],2
same,Ratio IC50,SW480 [10],5
same,IC50,[11],0.9 µM
same,Ratio IC50,MIA PaCa-2 [12],5
C=C1CC2(OC1=O)C(=O)Nc1ccccc12 (configuration not stated),EC50,A2780 [1],2.3 µM
same,inhibition,[13],Active
same,Activity,Mus musculus [14],Active
same,growth inhibition (GI),MDA-MB-231 [15],tde
same,Activity,HeLa [16],Active
same,CI,A2780 [17],<1
same,Activity,Mus musculus [18],Active
same,Activity,Mus musculus [19],Active
same,Ratio EC50,A2780 [8],4
same,inhibition in vivo at 5 mg/kg,A2780 [20],40%
same,Activity,SK-OV-3 [21],Active
same,TGI,A2780 [22],10%
same,inhibition,A2780 [22],Dose-dependent effect
same,IC50,[23],4 µM
same,Activity,Mus musculus [24],Non-toxic
same,half-life,serum albumin,4.83 h
same,inhibition in vivo at 2.5 mg/kg,A2780 [25],21%
same,inhibition,A549 [26],> 70%
same,inhibition,HeLa [27],Dose-dependent effect
same,inhibition,A549 [28],75%
same,inhibition,[29],Active
same,growth inhibition (GI),MDA-MB-231 [30],Dose-dependent effect
same,Activity,SK-OV-3 [31],Active
same,TGI,A2780 [32],65%
same,Activity,Mus musculus [33],Active
